Assay results from ChEMBL document CHEMBL3804753, “Substituted quinolines as noncovalent proteasome inhibitors” (Bioorg Med Chem, 2016).

Assays:
[1] = compound: Cc1cc(C)c2cc(C3=CCCCC3)c(C)nc2c1; assay: Mixed type inhibition of human 20S proteasome chymotryptic-like activity using Suc-LLVY-AMC as substrate assessed as Vmax for substrate at 10 uM by Lineweaver-Burk plot analysis (reference value: 0.1959 to 0.2691 umol/min )
Outline: (§1)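 Kinetics of CT-L activity of purified human 20S proteasome with Suc-LLVY-AMC substrate increased stepwise. Measured at five compound concentrations or vehicle, 37 °C. Fluorescence of released AMC gave rates.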

[2] = compound: Cc1cc(C)c2cc(C3=CCCCC3)c(C)nc2c1; assay: Mixed type inhibition of human 20S proteasome chymotryptic-like activity using Suc-LLVY-AMC as substrate assessed as Vmax for substrate at 9 uM by Lineweaver-Burk plot analysis (reference value: 0.1959 to 0.2691 umol/min); outline: as §1
[3] = compound: Cc1cc(C)c2cc(C3=CCCCC3)c(C)nc2c1; assay: Mixed type inhibition of human 20S proteasome chymotryptic-like activity using Suc-LLVY-AMC as substrate assessed as Vmax for substrate at 8 uM by Lineweaver-Burk plot analysis (reference value: 0.1959 to 0.2691 umol/min); outline: as §1
[4] = compound: Cc1cc(C)c2cc(C3=CCCCC3)c(C)nc2c1; assay: Mixed type inhibition of human 20S proteasome chymotryptic-like activity using Suc-LLVY-AMC as substrate assessed as Vmax for substrate at 7 uM by Lineweaver-Burk plot analysis (reference value: 0.1959 to 0.2691 umol/min); outline: as §1
[5] = compound: Cc1cc(C)c2cc(C3=CCCCC3)c(C)nc2c1; assay: Mixed type inhibition of human 20S proteasome chymotryptic-like activity using Suc-LLVY-AMC as substrate assessed as Vmax for substrate at 6 uM by Lineweaver-Burk plot analysis (reference value: 0.1959 to 0.2691 umol/min); outline: as §1
[6] = compound: Cc1cc(C)c2cc(C3=CCCCC3)c(C)nc2c1; assay: Mixed type inhibition of human 20S proteasome chymotryptic-like activity using Suc-LLVY-AMC as substrate assessed as Vmax for substrate at 5 uM by Lineweaver-Burk plot analysis (reference value: 0.1959 to 0.2691 umol/min); outline: as §1
[7] = compound: Cc1cc(C)c2cc(C3=CCCCC3)c(C)nc2c1; assay: Mixed type inhibition of human 20S proteasome chymotryptic-like activity using Suc-LLVY-AMC as substrate assessed as Vmax for substrate at 4 uM by Lineweaver-Burk plot analysis (reference value: 0.1959 to 0.2691 umol/min); outline: as §1

B1: Proteasome Macropain subunit MB1 (Homo sapiens), P28074 (protein)
chain: MALASVLERPLPVNQRGFFGLGGRADLLDLGPGSLSDGLSLAAPGWGVPEEPGIEMLHGTTTLAFKFRHGVIVAADSRATAGAYIASQTVKKVIEINPYLLGTMAGGAADCSFWERLLARQCRIYELRNKERISVAAASKLLANMVYQYKGMGLSMGTMICGWDKRGPGLYYVDSEGNRISGATFSVGSGSVYAYGVMDRGYSYDLEVEQAYDLARRAIYQATYRDAYSGGAVNLYHVREDGWIRVSSDNVADLHEKYSGSTP
[1]
  Vmax: 0.0329 µmol/min
[2]
  Vmax: 0.0466 µmol/min
[3]
  Vmax: 0.0587 µmol/min
[4]
  Vmax: 0.0674 µmol/min
[5]
  Vmax: 0.0703 µmol/min
[6]
  Vmax: 0.0924 µmol/min
[7]
  Vmax: 0.0959 µmol/min
